We go through three compounds from ChEMBL document CHEMBL1250488, “Structural and functional basis of resistance to neuraminidase inhibitors of influenza B viruses” (J Med Chem, 2010).

A short description of experiment [1]: Inhibition of Influenza B virus (B/Perth/211/2001) recombinant neuraminidase E197 mutant expressed in Sf21 insect cells after 60 mins by MUNANA based assay. Summed up: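 The enzyme source was virus grown in cell culture and solubilized in 1% CHAPS (final), then titrated to give similar fluorescence. Inhibitor (serial log10 dilutions in water, 0.01–10000 nM; one inhibitor 0.01–10000 μM) was added together with 100 μM MUNANA, with no preincubation. Fluorescence was read every minute for 60 min without stop solution. […] Duplicates.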

Experiment [2] is described as follows: Inhibition of Influenza B virus (B/Perth/211/2001) recombinant neuraminidase E197 mutant expressed in Sf21 insect cells preincubated for 30 mins measured after 60 mins by MUNANA based assay. Summed up:
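Virus detergent extract (1% CHAPS final, titrated to similar fluorescence) was preincubated for 30 min with inhibitor (serial log10 dilutions in water, 0.01–10000 nM; one inhibitor 0.01–10000 μM). 100 μM MUNANA was then added and fluorescence read every minute for 60 min without stop solution. […] Duplicates.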

As a reminder, the IC50 is the concentration that gives 50% inhibition. One may read the Ki as the dissociation constant of the complex between target and ligand, obtained from inhibition or displacement.

As to `CCOC(=O)C1=C[C@@H](OC(CC)CC)[C@H](NC(C)=O)[C@@H](N)C1` [OSELTAMIVIR], in experiment [1], the 50% inhibitory concentration (IC50) came out at 660 nM and the Ki was found to be 84 nM.

Consider `O=C(O)C1(F)O[C@H]([C@H](O)[C@H](O)CO)[C@H](O)[C@@H](O)C1F` (some centres not stated), for which, in experiment [1], the IC50 is 19400 nM.

`CCC(CC)[C@H](NC(C)=O)[C@@H]1[C@H](O)[C@@H](C(=O)O)C[C@H]1NC(=N)N` [PERAMIVIR ANHYDROUS]: in experiment [2], the IC50 worked out at 41.5 nM and the Ki was 8.2 nM. In addition, in experiment [1], the IC50 worked out at 75.2 nM and the Ki is 8.3 nM.
